Screening results: PubChem, several laboratories
A selection: hits, their analogues and other compounds. The true share with any hit is near 1.3%.
PLC-gamma1 inh: inhibitors of human phospholipase C gamma1; purified PLC-gamma1, fluorogenic substrate, fluorescence; inhibition, % at 12.2 µM; 370,000 compounds, 0.84% hits; in the data active = inhibition above about 9.5%
Arr AP2 block: blocks beta-arrestin peptide binding to AP2 adaptin; 340,000 compounds, 0.31% hits; AID 504490; FITC-arrestin peptide / GST-AP2 beads, flow cytometry; AP2 beta2 appendage carries R879A mutation; inhibition, % at 10 µM;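 active = inhibition above a set limit, near 3 SD of compounds lacking own fluorescence, cut at about 54% in these data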;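 note: plate controls were DMSO wells for no effect and 5 µM unlabelled arrestin peptide for full effect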
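System: GST-tagged AP2 beta2-adaptin appendage (R879A) on 4 µm glutathione beads / Reagent: FITC-arrestin peptide, 50 nM / Detection: HyperCyt-sampled flow cytometry, FL1 channel, ex 488/em 535 nm / Timing: 12 min plus 1 h, RT / Buffer or medium: PBS plus Tween 20 (0.05%) and BSA (0.1%)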
NTR1 agonist: activates human neurotensin receptor 1 | P30989 | activation, % at 20 µM | NTR1-U2OS beta-arrestin-GFP spot imaging, agonist mode | 330,000 compounds, 0.17% hits;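 active = activation at or above 40% of the spot to cytoplasm intensity ratio, with at least 20 cells analyzed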;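 note: 0% = DMSO without peptide and 100% = 100 nM NTR1 peptide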
Target sequence (P30989 whole entry, looked up): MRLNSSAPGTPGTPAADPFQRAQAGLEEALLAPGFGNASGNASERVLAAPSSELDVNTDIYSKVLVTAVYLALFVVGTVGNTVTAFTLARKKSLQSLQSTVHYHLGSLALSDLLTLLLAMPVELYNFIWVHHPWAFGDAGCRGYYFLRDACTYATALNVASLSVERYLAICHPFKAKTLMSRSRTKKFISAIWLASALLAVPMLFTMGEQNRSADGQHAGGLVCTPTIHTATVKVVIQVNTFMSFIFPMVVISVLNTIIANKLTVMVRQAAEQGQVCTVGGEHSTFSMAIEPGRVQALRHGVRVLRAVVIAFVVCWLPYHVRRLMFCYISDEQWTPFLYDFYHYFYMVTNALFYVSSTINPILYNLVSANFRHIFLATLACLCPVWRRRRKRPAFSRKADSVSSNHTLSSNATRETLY
PLCb3 inh: PLC-beta3 (human) inhibition, primary screen. Purified PLC-beta3, fluorogenic substrate, fluorescence. inhibition, % at 12.2 µM. 370,000 compounds, 0.18% hits. AID 720704;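 note: 0% = median of compound wells on plate and 100% = full blocker control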
PLCgamma1 ctr: inhibits human PLC-gamma1 in PLC-beta3 counter-screen; shares compounds with PLC-gamma1 inh; purified PLC-gamma1, fluorogenic substrate, fluorescence; inhibition, % at 12.3 µM; 3,300 compounds, 3.1% hits; in the data active = inhibition above about 9.5%
PLCbeta3 conf: human PLC-beta3 inhibition, confirmation; shares compounds with PLC-gamma1 inh; purified PLC-beta3, fluorogenic substrate fluorescence; inhibition, % at 12.3 µM; 3,300 compounds, 1% hits; AID 743261
Numbers without * were called inactive; . = no result shown. Cut-off read from the data, not from the text of the source, unless noted: active = inhibition above about 11%; inactive = the rest.

SMILES | PLC-gamma1 inh | Arr AP2 block | NTR1 agonist | PLCb3 inh | PLCgamma1 ctr | PLCbeta3 conf
O=C(NCc1ccccc1)Nc1nnc([C@@H]2C[C@H](O)[C@@H](CO)O2)s1 | 15* | . | . | 6 | -6 | 1
CCCCNC(=O)COc1ccccc1C(=O)c1cc(C#N)c(=O)n(CCOC)c1 | -24 | -6 | 0 | -33 | . | .
Cc1ccccc1NC(=O)CC1SC(=O)N(c2ccccc2)C1=O (stereo not drawn) | 1 | -9 | -1 | 0 | . | .
Cn1ccc(C(=O)OCC(=O)c2ccccc2)n1 | 1 | 18 | 0 | -2 | . | .
CC1CCCN(c2nc3c(c(=O)n(C)c(=O)n3C)n2CCSc2nc3ccccc3o2)C1 (stereo not drawn) | 10* | -3 | 13 | 0 | -4 | -1
Nn1c(SCc2cccc3ccccc23)nnc1-c1cc(-c2ccc(F)cc2)n[nH]1 | 1 | . | . | -1 | . | .
c1nc(NCC2CCCOC2)c2cc(-c3ccc4c(c3)OCO4)ccc2n1 (stereo not drawn) | -88 | . | . | -117 | . | .
COC(=O)N[C@H](C(=O)N[C@@H](Cc1ccccc1)[C@@H](O)CN(Cc1ccc(-c2ccccn2)cc1)NC(=O)[C@@H](NC(=O)OC)C(C)(C)C)C(C)(C)C | 15* | . | . | 11* | -6 | -5
CO[C@H]([C@H](C)/C=C/N(C)C=O)[C@@H](C)C(O)CC[C@H](C)[C@H](O)[C@H](C)[C@H]1OC(=O)/C=C/C(C)=C/C[C@H](O)C[C@@H]2C=CC[C@@H](C[C@H](OC)[C@@]3(CO3)[C@@H](OC)C[C@@H](OC)[C@@H]1C)O2 (stereo partly drawn) | 2 | . | . | -5 | . | .
CC(C)N(C)c1ncnc2c1ncn2[C@H]1CN(CCN2CCOCC2)C[C@@H](CO)O1 | -1 | . | . | 2 | . | .
Cc1cccc(-c2nn(-c3ccccc3)cc2C(=O)Nc2cccc(S(=O)(=O)NC3=NCCC3)c2)c1 | 11* | 4 | 2 | 2 | -6 | -3
COc1ccc(C(C)NC(=O)c2ccccc2Br)cc1OC (stereo not drawn) | 3 | 1 | 1 | 6 | . | .
COc1cc(C(=O)Nc2ccc3c(c2)C(=O)N(CCC(=O)O)C3=O)cc(OC)c1OC | 11* | 2 | -1 | 5 | 9.5* | 3
Cc1cccc(Oc2cc(NC(=O)Cn3cnc([N+](=O)[O-])n3)cc([N+](=O)[O-])c2)c1 | 11* | . | . | 5 | 5 | 2
N/C(=N\OC(=O)c1ccc2c(c1)OCO2)c1ccncc1 | 13* | 0 | 1 | -5 | -4 | -2
O=C(Nc1ccc(F)cc1)Nc1cccnc1Cl | 13* | 6 | 1 | -3 | -9 | -2
CCOc1ccc(Cl)cc1S(=O)(=O)N1CCC(C(=O)N2CCCC2)CC1 | -2 | 24 | 0 | -2 | . | .
COC(=O)C1=C(C)N(C)C(=NCc2ccc3c(c2)OCO3)NC1c1cccc(F)c1 (stereo not drawn) | 3 | . | . | 6 | . | .
O=C(CSc1nnnn1-c1ccccc1)Nc1ccc(Cl)cc1 | 14* | -1 | 0 | 4 | -7 | -2
COC(=O)C1=C(C)N(Cc2ccccc2C(F)(F)F)C(=NCc2ccc3c(c2)OCO3)NC1c1cccc(Cl)c1 (stereo not drawn) | 12* | . | . | 3 | -2 | -4
O=C1NC(c2ccccc2)=NC1(NS(=O)(=O)c1ccccc1)C(F)(F)F (stereo not drawn) | 3 | -3 | 2 | 11* | -2 | 1
O=C(CNC(=O)c1ccc(Br)o1)NC12CC3CC(CC(C3)C1)C2 | 9.9* | -2 | -1 | 4 | 1 | 4
COc1cccc(Oc2ccc(S(=O)(=O)N3CCCC3)cc2[N+](=O)[O-])c1 | 9.6* | 14 | 0 | -3 | 2 | 1
COc1ccc(S[C@]2(C(=O)N3CCCC3)CC(=O)N(P(=O)(OC)OC)[C@@H]2c2ccc(OC)cc2)cc1 | 5 | . | . | 0 | . | .
COc1ccccc1NS(=O)(=O)c1ccc(N/N=C(\C)C(C)C)c([N+](=O)[O-])c1 | 9.9* | 9 | 3 | 13* | 8 | 3
SMILES | PLC-gamma1 inh | Arr AP2 block | NTR1 agonist | PLCb3 inh | PLCgamma1 ctr | PLCbeta3 conf
Cc1ccc(Sc2nc3c(c(=O)[nH]c(=O)n3C)n2CCc2ccccc2)cc1 | 5 | 21 | 14 | 13* | -2 | -2
O=S(=O)(Nc1cccc(S(=O)(=O)N2CCOCC2)c1)c1ccc2c(c1)OCCO2 | -1 | -2 | -1 | -3 | . | .
S=C(Nc1ccccc1)Nc1ccccn1 | 1 | . | . | 4 | . | .
Cc1nc(NCCOc2ccccc2)sc1C(=O)Nc1ccccc1 | 12* | 4 | 0 | 6 | 1 | 0
COC(=O)C1CN(Cc2cn(Cc3ccccc3)nn2)CCS(=O)(=O)N1Cc1ccccc1 (stereo not drawn) | 0 | . | . | 0 | . | .
COC(=O)C1CN(C(=O)OC(C)(C)C)C2=C1C(=O)CC(C)(C(=O)OC(C)(C)C)C2 (stereo not drawn) | 0 | . | . | -1 | . | .
